# ChEMBL document CHEMBL1138362, “Dihydro-alkylthio-benzyl-oxopyrimidines as inhibitors of reverse transcriptase: synthesis and rationalization of the biological data on both wild-type enzyme and relevant clinical mutants” (J Med Chem, 2007)
# How the values were obtained:
# [1] = test system: Human immunodeficiency virus type 1 reverse transcriptase (Human immunodeficiency virus 1), Q72547 [Y181I]; test: Antiviral activity against HIV1 reverse transcriptase Y181I mutant
# [2] = test system: Human immunodeficiency virus 1; test: Antiviral activity against HIV1 with reverse transcriptase K103N mutation in MT4 cells after 5 days by MTT method; assay type: functional, organism-based; details: Human immunodeficiency virus 1, MT4, 120 h
# In short: (§1)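 MT-4 cells from the NIH AIDS Reagent Program were infected with mutant HIV-1 (K103N or Y188L, from the MRC Centralised Facility) in the presence of graded drug concentrations. Mock-infected cells were used for cytotoxicity. Viable cells were counted by MTT colorimetry at day 5 post-infection.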
# [3] = test system: Human immunodeficiency virus 1; test: Antiviral activity against HIV1 with reverse transcriptase Y188L mutation in MT4 cells after 5 days by MTT method; assay type: functional, organism-based; details: Human immunodeficiency virus 1, MT4, 120 h; in short: as §1
# [4] = test system: Human immunodeficiency virus 1; test: Antiviral activity against wild type HIV1 NL4-3 in MT4 cells after 5 days by MTT method; assay type: functional, organism-based; details: Human immunodeficiency virus 1, NL4-3, MT4, 120 h
# In short: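 MT-4 lymphoid cells, infected with HIV-1 or mock-infected (for cytotoxicity), held with a range of drug concentrations; viable cells scored at day 5 post-infection by tetrazolium (MTT) colorimetry.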
# [5] = test system: Human immunodeficiency virus 1; test: Antiviral activity against HIV1 with reverse transcriptase Y181C mutation in MT4 cells after 5 days by MTT method; assay type: functional, organism-based; details: Human immunodeficiency virus 1, MT4, 120 h
# [6] = biological target: Human immunodeficiency virus type 1 reverse transcriptase (Human immunodeficiency virus 1) (UniProt Q72547); test: Antiviral activity against wild type HIV1 reverse transcriptase
# [7] = test system: Human immunodeficiency virus 1 [K103N]; test: Antiviral activity against HIV1 reverse transcriptase K103N mutant
# [8] = test system: Human immunodeficiency virus 1; test: Antiviral activity against HIV1 with reverse transcriptase IRLL98 mutation in MT4 cells after 5 days by MTT method relative to wild type NL4-3; assay type: functional
SMILES,ID50 [1] [µM],EC50 [2] [µM],EC50 [3] [µM],EC50 [4] [nM],EC50 [5] [µM],ID50 [6] [µM],ID50 [7] [µM],Fold change [8]
Cc1c(Cc2c(F)cccc2F)nc(SCc2ccc3c(c2)OCO3)[nH]c1=O,> 20,10.2,> 62.2,150,1.32,> 20,> 20,1.8
Cc1cn([C@H]2C[C@H](N=[N+]=[N-])[C@@H](CO)O2)c(=O)[nH]c1=O [ZIDOVUDINE],–,–,–,–,–,–,–,3
COc1ccc(CSc2nc(Cc3c(F)cccc3F)c(C)c(=O)[nH]2)cc1OC,> 20,9.33,> 39.7,200,0.74,0.5,> 20,1.5
Cc1c(Cc2c(Cl)cccc2Cl)nc(SCC(=O)c2ccc(C#N)cc2)[nH]c1=O,> 20,12.2,> 56.3,1080,1.31,0.2,> 20,3.2
Cc1c(C(C)c2c(F)cccc2F)nc(SC/C=C/c2ccc(C#N)cc2)[nH]c1=O (stereo not drawn),> 20,> 59.1,> 59.1,140,> 59.1,0.161,> 20,–
Cc1c(Cc2c(Cl)cccc2Cl)nc(S/C=C/c2ccc(F)cc2)[nH]c1=O,> 20,11.9,> 59.4,> 59400,> 59.4,> 20,> 20,–
CCc1c(C(C)c2c(F)cccc2F)nc(SC/C=C/c2ccc(OC)cc2)[nH]c1=O (stereo not drawn),> 20,1.02,0.63,0.2,0.7,0.016,0.4,–
"O=C1Nc2ccc(Cl)cc2C(C#CC2CC2)(C(F)(F)F)O1 (single isomer, unassigned) [EFAVIRENZ]",–,–,–,–,–,–,–,300
CCc1c(Cc2c(F)cccc2F)nc(SCc2ccc(OC)cc2)[nH]c1=O,> 20,10.3,> 62.2,12,1.45,0.03,> 20,–
CCC(c1nc(SCc2ccc(OC)cc2)[nH]c(=O)c1C)c1c(F)cccc1F (stereo not drawn),> 20,6.13,1.46,1.9,5.02,0.047,> 20,–
Cc1c(Cc2c(Cl)cccc2Cl)nc(SC/C=C/c2ccc([N+](=O)[O-])cc2)[nH]c1=O,> 20,> 10.8,> 10.8,> 10800,> 10.8,3.81,> 20,–
CCc1c(Cc2c(Cl)cccc2Cl)nc(SCCc2ccc(OC)cc2)[nH]c1=O,> 20,6.81,> 11.1,1.3,3.85,0.07,> 20,–
COc1ccc(/C=C/Sc2nc(C(C)c3c(Cl)cccc3Cl)c(C)c(=O)[nH]2)cc1 (stereo not drawn),> 20,> 55.9,> 55.9,16200,> 55.9,0.02,> 20,–
CCc1c(Cc2c(F)cccc2F)nc(SCc2ccc(C#N)cc2)[nH]c1=O,> 20,7.78,> 63,75,1.33,0.17,7.5,45.3
CCc1c(Cc2c(F)cccc2F)nc(SCc2ccc([N+](=O)[O-])cc2)[nH]c1=O,> 20,10.6,> 60,74,2.13,0.07,> 20,–
COc1ccc(/C=C/CSc2nc(C(C)c3c(F)cccc3F)c(C)c(=O)[nH]2)cc1 (stereo not drawn),> 20,0.26,0.07,0.2,0.13,0.292,3.7,–
CC(=O)Oc1ccc(CSc2nc(Cc3c(F)cccc3F)c(C)c(=O)[nH]2)cc1,> 20,> 60.1,> 60.1,22900,> 60.1,48,> 20,–
Cc1ccnc2c1NC(=O)c1cccnc1N2C1CC1 [NEVIRAPINE],–,–,–,–,–,–,–,144
COc1ccc(CSc2nc(C(C)c3c(F)cccc3F)c(C)c(=O)[nH]2)cc1 (stereo not drawn),> 20,0.55,0.95,0.025,0.3,0.003,45,–
COC(=O)c1ccc(CSc2nc(Cc3c(F)cccc3F)c(C)c(=O)[nH]2)cc1,> 20,11.2,> 34.1,142,1.35,0.5,> 20,6.9
Cc1c(Cc2ccc(C#N)cc2)nc(SCc2ccc(C#N)cc2)[nH]c1=O,> 20,> 67.2,> 67.2,> 67200,> 67.2,> 20,> 20,–
CCc1c(Cc2c(Cl)cccc2Cl)nc(SCc2ccc(C#N)cc2)[nH]c1=O,> 20,8.84,> 58.1,44,3.05,0.1,> 20,194
Cc1c(Cc2c(F)cccc2F)nc(SCC(=O)c2ccc(Cl)cc2)[nH]c1=O,> 20,> 59.5,> 59.5,3760,3.69,7.5,> 20,–
Cc1c(Cc2ccc(C#N)cc2)nc(SCC(=O)c2ccccc2)[nH]c1=O,> 20,> 67.2,> 67.2,> 67200,> 67.2,> 20,> 20,–
CCCCc1ccc(CSc2nc(Cc3ccc(C#N)cc3)c(C)c(=O)[nH]2)cc1,> 20,> 79.9,> 79.9,4570,> 79.9,> 20,> 20,–
